The target of data set [1] is Sonic hedgehog protein (Mus musculus) (UniProt Q62226). The data set can be described thus: Ratio of compound IC50 to cyclopamine IC50 for inhibition of SHH in mouse Shh-Light2 cells. The format is functional, cell-based. The conditions noted are these: Shh Light II.
Data set [2] has as its system Oryzias latipes. Put plainly: Teratogenic activity in Oryzias latipes CAB embryo assessed as induction of cyclopia phenotype at 0.01 to 100 uM. Format: organism-based. Conditions: in vivo. The method in brief: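 CAB-strain medaka kept at 26 °C on a 14:10 h light/dark cycle. Fertilized eggs exposed from 4–5 hpf to 5 days post fertilisation at 26 °C in tap water (pH 8–8.2) with 0.1% methylene blue. Compounds added from ethanol stocks at 1% final solvent; controls received 1% ethanol. Embryos inspected visually for cyclopia (reduced eye distance).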

Data set [3] relates to Oryzias latipes. The data set can be described thus: Teratogenic activity in Oryzias latipes embryo assessed as induction of cyclopia phenotype at 12.5 uM. The format is organism-based. The conditions noted are these: in vivo. The gist of the method: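 Medaka (CAB strain) fertilized eggs, collected within 1–2 h post fertilization, exposed from 4–5 hpf to 5 days post fertilisation at 26 °C in tap water (pH 8–8.2) with 0.1% methylene blue; compounds added from ethanol stocks, final 1% ethanol, controls 1% ethanol. Tested range 0.01–100 µM. Embryos visually scored for cyclopia (reduced eye distance).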

Consider 12 molecules from ChEMBL document CHEMBL1155261, “Synthesis and biological evaluation of SANT-2 and analogues as inhibitors of the hedgehog signaling pathway” (Bioorg Med Chem, 2009).

Take `CN(C)c1ccc(C(=O)Nc2ccc(Cl)c(-c3nc4ccccc4[nH]3)c2)cc1`: the Ratio IC50 in data set [1] stood at 6.9.
Still for that read-out and setting: under `COc1ccccc1C(=O)Nc1ccc(Cl)c(-c2nc3ccccc3[nH]2)c1` stands 1.5.
With `COc1cc(C(=O)Nc2ccc(Cl)c(-c3nc4ccccc4[nH]3)c2)cc(OC)c1OC`, the Activity entry in the data set with Oryzias latipes [2] was “Non-toxic”.
As for `COc1ccc(C(=O)Nc2ccc(Cl)c(-c3nc4ccccc4[nH]3)c2)cc1`, in data set [1], the Ratio IC50 was found to be 11.
On the same count and under the same terms, under `O=C(Nc1ccc(Cl)c(-c2nc3ccccc3[nH]2)c1)c1ccc(F)cc1` stands 5.2.
Still for that read-out and setting: the same measure for `O=C(Nc1ccc(Cl)c(-c2nc3ccccc3[nH]2)c1)c1ccccc1`: 8.
Consider `O=C(Nc1ccc(Cl)c(-c2nc3ccccc3[nH]2)c1)c1cccc(C(F)(F)F)c1`, for which the Activity result in the data set on Oryzias latipes [2] is “Non-toxic”. In addition, in data set [1], the Ratio IC50 worked out at 11.
Regarding `CCOc1cc(C(=O)Nc2cccc(-c3nc4ccccc4[nH]3)c2)cc(OCC)c1OCC`, the Ratio IC50 in data set [1] came to 1.
The same measure, in the same setting: under `O=C(Nc1ccc(Cl)c(-c2nc3ccccc3[nH]2)c1)c1ccc(Cl)cc1` stands 5.9.
Regarding `CC1=C2C[C@H]3[C@@H](CC=C4C[C@@H](O)CC[C@@]43C)[C@@H]2CC[C@]12O[C@@H]1C[C@H](C)CN[C@H]1[C@H]2C` [CYCLOPAMINE], the Activity result with Oryzias latipes [3] was “Toxic”; in the data set on Oryzias latipes [2], “Non-toxic”. The Ratio IC50 in data set [1] worked out at 11.
For `N#Cc1ccc(C(=O)Nc2ccc(Cl)c(-c3nc4ccccc4[nH]3)c2)cc1`, in data set [1], the Ratio IC50 amounted to 7.1.
As to `CCOc1cc(C(=O)Nc2ccc(Cl)c(-c3nc4ccccc4[nH]3)c2)cc(OCC)c1OCC`, in the data set with Oryzias latipes [2], the Activity result was “Non-toxic”.
